Assay outcomes (PubChem)
DNMT1 inh – human DNMT1 methyltransferase inhibitors, primary screen, biochemical, molecular beacon, fluorescence, HinP1I cleavage, uHTS; DNA (cytosine-5)-methyltransferase 1 (Homo sapiens), P26358; inhibition (reported as % activation of signal), % at 10 µM; actives 0.83% (n = 360,000); in the data active means inhibition above about 50%
Target sequence (P26358 504-1616 limits assumed): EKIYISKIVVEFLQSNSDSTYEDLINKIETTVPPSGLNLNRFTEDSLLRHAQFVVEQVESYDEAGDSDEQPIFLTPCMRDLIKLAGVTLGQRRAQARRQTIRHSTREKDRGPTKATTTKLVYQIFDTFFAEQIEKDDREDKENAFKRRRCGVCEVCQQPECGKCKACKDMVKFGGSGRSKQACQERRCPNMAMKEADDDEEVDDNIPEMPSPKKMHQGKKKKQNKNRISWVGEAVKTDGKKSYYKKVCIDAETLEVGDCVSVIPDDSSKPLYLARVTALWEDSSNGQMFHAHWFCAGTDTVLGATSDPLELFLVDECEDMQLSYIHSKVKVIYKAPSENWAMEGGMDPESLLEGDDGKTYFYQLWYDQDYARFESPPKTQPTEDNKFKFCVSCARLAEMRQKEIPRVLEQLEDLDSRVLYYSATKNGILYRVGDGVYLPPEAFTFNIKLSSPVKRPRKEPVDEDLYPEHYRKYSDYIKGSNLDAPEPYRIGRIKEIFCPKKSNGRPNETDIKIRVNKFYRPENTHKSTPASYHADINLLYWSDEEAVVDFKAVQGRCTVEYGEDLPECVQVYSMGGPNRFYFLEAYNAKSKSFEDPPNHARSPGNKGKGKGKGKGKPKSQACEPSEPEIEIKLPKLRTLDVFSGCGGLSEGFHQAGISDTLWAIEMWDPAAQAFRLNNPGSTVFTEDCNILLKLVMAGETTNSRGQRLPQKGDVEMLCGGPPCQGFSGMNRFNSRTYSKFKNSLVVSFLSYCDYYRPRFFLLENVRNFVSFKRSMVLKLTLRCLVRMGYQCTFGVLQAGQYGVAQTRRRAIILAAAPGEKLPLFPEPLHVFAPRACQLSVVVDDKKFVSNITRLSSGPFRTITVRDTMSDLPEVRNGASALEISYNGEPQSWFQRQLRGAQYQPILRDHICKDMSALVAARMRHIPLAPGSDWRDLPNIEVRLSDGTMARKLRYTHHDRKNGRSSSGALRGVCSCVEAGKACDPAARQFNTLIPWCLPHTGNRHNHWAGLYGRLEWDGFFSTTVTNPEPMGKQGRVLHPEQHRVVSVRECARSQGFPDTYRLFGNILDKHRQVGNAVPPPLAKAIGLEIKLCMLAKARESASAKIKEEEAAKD
STEP inh – STEP phosphatase inhibitors, primary screen, biochemical, fluorescence intensity, uHTS. Tyrosine-protein phosphatase non-receptor type 5 (Homo sapiens), P54829. recombinant STEP, OMFP fluorogenic substrate. inhibition, % at 20 µM. actives 0.25% (n = 360,000). AID 588621, 2011;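 active means inhibition at 20 µM, scaled per plate between control wells, above about 37%, limit read from the data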;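 further: 0% = DMSO with enzyme and substrate and 100% = substrate only without enzyme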
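Assay system: isolated STEP enzyme / Timing: 20 min at room temperature, dark / Doses: 20 µM, 1% DMSO / Technique: fluorescence intensity, excitation 480 nm, emission 540 nm / Reagent: fluorogenic phosphatase substrate OMFP at 25 µM final / Measure: percent inhibition scaled to no-enzyme and uninhibited-enzyme controls, plate-pattern corrected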
Scp1 inh – Scp-1 phosphatase inhibitors, primary screen, biochemical, colorimetric, uHTS; Recombinant Scp1, phosphopeptide, malachite green phosphate absorbance; actives 0.88% (n = 340,000); inhibition, % at 20 µM; AID 493091, 2011; Carboxy-terminal domain RNA polymerase II polypeptide A small phosphatase 1 (Homo …;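 active means inhibition above about 50% at 20 µM, limit read from the data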;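 further: plate controls were DMSO wells with enzyme for no effect and wells lacking enzyme for full effect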
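Incubation: 45 min enzyme reaction at room temperature / System: truncated SCP-1 phosphatase (76-261aa) / Reagent: Phospho 17-mer peptide substrate / Buffer or medium: Acidic Tris acetate buffer with magnesium and detergent / Signal: absorbance at 630 nm / Doses: one concentration, 20 µM, with 1.0% DMSO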
Rpn11 block – Rpn11 (PSMD14) deubiquitinase inhibitors, primary screen, biochemical, fluorescence polarization, uHTS | human 26S proteasome, Ub4-pepOG fluorescence polarization; 20S core pre-blocked with epoxomicin | inhibition, % at 20 µM | actives 0.59% (n = 360,000) | AID 588493, 2011;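 active means inhibition at 20 µM, scaled to each plate's controls, above about 33%, limit read from the data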
LMPTP block – LMPTP phosphatase inhibitors, primary screen, biochemical, fluorescence intensity, uHTS. Low molecular weight phosphotyrosine protein phosphatase (Homo sapiens), P24666. recombinant LMPTP-A, OMFP fluorogenic substrate. inhibition, % at 20 µM. actives 0.22% (n = 360,000). AID 651560, 2012;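 active means compounds that cut the enzyme signal by at least half of the control window in the single-dose screen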;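 further: plate controls were DMSO wells with enzyme plus substrate for no effect and substrate without enzyme for full effect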
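Test system: LMPTP-A, protein tyrosine phosphatase of low molecular weight; Input: 0.625 nM enzyme; Incubation: 50 min dark incubation at room temperature; Signal: endpoint fluorescence intensity from OMFP dephosphorylation; Read-out basis: % inhibition versus control wells.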
Numbers without * were called inactive; · = not tested or not shown. Rows were chosen to be rich in hits. Some 2% of all compounds tested hit in one or more screens of this group.

SMILES	DNMT1 inh	STEP inh	Scp1 inh	Rpn11 block	LMPTP block
O=C(Nn1c(COc2ccccc2)nc2ccccc2c1=O)C(Cl)(Cl)Cl	2.4	-1.1	2.0	-7.2	-1.3
Cn1cccc1/C=C1\SC(=S)N(CC(=O)O)C1=O	4.1	3.4	6.1	·	3.6
CC1(C)C(/C=C/C=C/C=C/C=C2\N(CCCCS(=O)(=O)O)c3ccc4ccccc4c3C2(C)C)=[N+](CCCCS(=O)(=O)[O-])c2ccc3ccccc3c21	88.4*	12.5	49.4	26.9	29.1
N#Cc1ccccc1OCC(=O)OCC(=O)N1CCCC1	0.5	-3.5	-7.7	3.0	-1.3
O=C(NC1CCCCC1)C1CCN(c2ncccn2)CC1	3.8	-2.3	-7.5	-4.5	-1.9
COc1ccc(Nc2nc(NCc3cccs3)nc3ccsc23)cc1OC	-9.4	3.6	·	-16.4	56.3*
c1coc(CSSCc2ccco2)c1	101.2*	16.5	21.5	-15.9	18.8
C[C@@H]1CN([C@H](C)CO)S(=O)(=O)c2ccc(Br)cc2O[C@H]1CN(C)C(=O)C1CC1	-28.3	1.3	·	1.1	-1.7
Cc1cc(C(=O)COC(=O)c2cccc(NS(C)(=O)=O)c2)c(C)n1CC1CCCO1 (stereo unspecified)	-5.8	3.1	-12.6	2.3	0.8
COCCNc1nc(NCc2ccc(C(C)C)cc2)c2sccc2n1	1.8	2.1	·	-0.4	50.7*
O=C(COC(=O)c1n[nH]c2ccccc12)NC(=O)NCc1ccco1	-2.0	-2.8	2.7	2.8	0.9
Nc1cccc2nc3ccccc3cc12	69.1*	-0.9	-6.3	5.4	13.1
Cc1ccc(-c2ccc(/C=C3\C(=O)ON=C3c3ccccc3)o2)c([N+](=O)[O-])c1	54.5*	1.6	-1.2	-0.2	-0.2
CN1/C(=C\C=[N+](C)c2ccccc2)C(C)(C)c2ccccc21	0.9	0.4	71.8*	2.8	-2.0
O=C(O)C(Cc1ccccc1)N1C(=O)/C(=C/c2ccccc2)SC1=S (stereo unspecified)	9.7	1.9	-7.6	-5.1	-0.9
COc1ccc(N2CCN(C(=O)Cc3cccs3)CC2)cc1	1.8	-0.4	-3.3	-2.9	-0.8
CC(/C=C1\SC(=S)N(CCCC(=O)Nc2ccc(C(=O)O)cc2)C1=O)=C\c1ccccc1	47.6	2.4	-10.7	19.6	49.0*
CCSc1nc2sc3c(c2c(=O)n1-c1ccccc1C)CCN(C)C3	-2.5	1.4	-5.7	10.1	0.7
O=C1c2cccc3c(O)ccc(c23)C(=O)N1Cc1ccccc1	68.2*	-23.5	-13.2	-150.8	-3.5
NC(=O)C1CCN(C(=O)c2cccc(S(=O)(=O)N3CCCC3)c2)CC1	1.1	0.9	-6.2	-8.1	1.3
N#Cc1c(N2CCCC(O)C2)nc(N)c2c(N)nc3c(c12)CC(=O)N3C12CC3CC(CC(C3)C1)C2 (stereo unspecified)	83.7*	19.0	5.3	27.5	48.8*
COc1cccc2oc3cc(C#Cc4ccccn4)ccc3c(=O)c12	·	·	59.4*	·	·
Cc1c(Cl)cccc1NS(=O)(=O)c1ccc2c(c1)C1C=CCC1C(c1ccc(C(=O)O)cc1)N2 (stereo unspecified)	87.1*	1.5	26.2	22.3	26.2
CC(OC(=O)c1ccc([N+](=O)[O-])s1)C(=O)NC1CCCCC1C (stereo unspecified)	70.6*	2.3	-2.2	-6.9	-1.3
COc1cc(Nc2ccn3nccc3n2)cc(OC)c1OC	-2.7	-2.3	·	-21.8	-0.5
Cc1ccc(N=Nc2c(N)[nH]n3c(=O)cc(-c4ccccc4)nc23)cc1	-24.7	21.2	36.1	-6.7	70.1*
O=C(c1ccc(Cl)cc1)N1CCC2CC1c1cc(-c3ccccc3)ccc12 (stereo unspecified)	-4.3	2.8	-12.4	1.3	7.1
CCC/C(C#Cc1ccc(N(C)C)cc1)=C1/c2ccccc2C(=O)N1c1ccccc1	9.8	-29.7	57.1*	·	2.8
Oc1ccc(-c2csc(Nc3cccc4ccccc34)n2)cc1O	17.7	3.2	11.0	-1.7	62.0*
